Experimental data from PMC3361693 (Chemistry & biology, 2012).
Values after ≈ are worked out from the molar mass of the structure shown. Read-outs that look alike come from different tables or passages of the source.

Tests used:
[1] = test system: NO production by LPS-stimulated RAW264.7 murine macrophages; assay: Inhibition of NO production by LPS-stimulated murine macrophages; format: cell-based; conditions: Mus musculus
E. coli JB525 [2] = assay: QS inhibition: GFP production in E. coli JB525; format: cell-based, Escherichia coli
[3] = Cytotoxicity / cell survival in Raw264.7 cells; conditions: mouse
V. harveyi BB120 [4] = assay: microbe, parasite or virus in culture; format: cell-based, Vibrio harveyi
TNF-α = assay: qRT-PCR transcript level in LPS-stimulated RAW 264.7 cells: TNF-α; format: cell-based, murine; conditions: after 6 h of treatment
Method in brief: (§1)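 Murine RAW264.7 macrophages were LPS-stimulated and treated with the test compound for 6 h, alongside untreated LPS-stimulated cells. RNA was isolated and reverse-transcribed to cDNA. Transcripts of TNF-α, IL-1β, IL-6 and iNOS were quantified by qRT-PCR and expressed as fold change versus untreated cells. Three replicates were run, reported as mean ± standard deviation, with Student's t-test (p < 0.05).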

iNOS = assay: qRT-PCR transcript level in LPS-stimulated RAW 264.7 cells: iNOS; format: cell-based, murine; conditions: after 6 h of treatment
Method in brief: as §1

V. harveyi BB120 [5] = assay: Growth inhibitory; format: cell-based, Vibrio harveyi
IL-6 = assay: qRT-PCR transcript level in LPS-stimulated RAW 264.7 cells: IL-6; format: cell-based, murine; conditions: after 6 h of treatment
Method in brief: as §1

IL-1β = assay: qRT-PCR transcript level in LPS-stimulated RAW 264.7 cells: IL-1β; format: cell-based, murine; conditions: after 6 h of treatment
Method in brief: as §1

E. coli JB525 [6] = assay: Growth inhibitory; format: cell-based, Escherichia coli
Raw264.7 cells = assay: Cytotoxicity / cell survival in Raw264.7 cells; conditions: for IC50: read-out: Cytotoxicity in Raw264.7 cells (IC50), Raw264.7 cells
[7] = RAW264.7, read-out: NO inhibition (IC50), dash with footnote b
[8] = Escherichia coli, read-out: QS inhibition (IC50) E. coli, dash with footnote d
[9] = Vibrio harveyi, read-out: QS inhibition (IC50) V. harveyi, dash with footnote d
[10] = read-out: QS inhibition (IC50) E. coli, inhibition of GFP production, E. coli JB525, OHHL autoinducer
[11] = read-out: QS inhibition (IC50) V. harveyi, inhibition of bioluminescence, V. harveyi BB120
[12] = RAW264.7, read-out: NO inhibition (IC50 ± SD)
[13] = Escherichia coli, read-out: QS inhibition (IC50) E. coli
[14] = Vibrio harveyi, read-out: QS inhibition (IC50) V. harveyi

Compound | IC50 (E. coli JB525 [2]; [8]) [µg/mL] | IC50 [3] [µM] | IC50 (V. harveyi BB120 [4]; [9]) [µg/mL] | growth inhibitory effects: none observed up to concentration (V. harveyi BB120 [5]) [µM] | IC50 (E. coli JB525 [2]; [10]) [µM] | IC50 (Raw264.7 cells) [µM] | IC50 (V. harveyi BB120 [4]; [11]) [µM] | IC50 [1, 12] [µM] | IC50 ([3]; RAW264.7 macrophage cells) [µM] | IC50 (V. harveyi BB120 [4]; [14]) [µM] | further results
O=C1OCCC1O (racemic) [Compound 6, (R/S)-2-hydroxy-γ-butyrolactone] | > 125 | > 98 | > 125 | – | – | – | – | – | – | – | IC50 [1, 7]: > 30 µg/mL
O=C(/C=C/CCl)O[C@@H]1COC(=O)C1 [Compound 1, Honaucin A] | – | – | – | > 610 | 38.5 | > 49 | 5.6 | – | – | – | reduction in transcripts of TNF-α (TNF-α): −9.3 fold; reduction in transcripts of iNOS (iNOS): −11.8 fold; reduction in transcripts of IL-6 (IL-6): −19.0 fold; reduction in transcripts of IL-1β (IL-1β): −154.6 fold; growth inhibitory effects: none observed up to concentration (E. coli JB525 [6]): > 610 µM; therapeutic window between NO inhibitory effect and cytotoxicity (Raw264.7 cells; RAW264.7 cells, cytotoxicity IC50 vs NO inhibition IC50): greater than ten-fold
CCOC(=O)C[C@H](O)COC(=O)/C=C/CCl [Compound 2, Honaucin B] | – | – | – | > 458 | 908 | 16 | 17.6 | – | – | – | growth inhibitory effects: none observed up to concentration (E. coli JB525 [6]): > 458 µM
COC(=O)C[C@H](O)COC(=O)/C=C/CCl [Compound 3, Honaucin C] | – | – | – | > 483 | 576 | 30 | 14.6 | – | – | – | growth inhibitory effects: none observed up to concentration (E. coli JB525 [6]): > 483 µM
O=C1C[C@H](O)CO1 [Compound 4, (S)-3-hydroxy-γ-butyrolactone] | > 125 | > 98 | > 125 | – | – | – | – | – | – | – | –
O=C1C[C@@H](O)CO1 [Compound 5, (R)-3-hydroxy-γ-butyrolactone] | > 125 | > 98 | > 125 | – | – | – | – | – | – | – | –
O=C(O)/C=C/CCl [Compound 7, 4-chlorocrotonic acid] | – | – | – | – | – | – | – | 28 ± 4.3 | 80 | 72.5 | IC50 (E. coli JB525 [2]; [13]): 152 µM
C/C=C/C(=O)O [Compound 9, crotonic acid] | > 125 | – | > 125 | – | – | – | – | > 116 | > 116 | – | IC50 [1, 7]: > 30 µg/mL
O=C(O)/C=C/CF [Compound 13, 4-fluorocrotonic acid] | – | > 288 | – | – | – | – | – | 11.6 ± 4.3 | – | 167 | IC50 (E. coli JB525 [2]; [13]): > 304 µM
O=C(O)/C=C/CBr [Compound 14, 4-bromocrotonic acid] | – | – | – | – | – | – | – | 3.5 ± 0.5 | 35 | 10.5 | MIC (antibiotic effect) (E. coli JB525 [6]): 188 µM (≈ 31 µg/mL)
O=C(O)/C=C/CI [Compound 15, 4-iodocrotonic acid] | – | – | – | > 32 | – | – | – | 1.2 ± 0.2 | 10 | 1.2 | MIC (antibiotic effect) (E. coli JB525 [6]): 18 µM (≈ 3.82 µg/mL)
O=C(/C=C/CCl)O[C@H]1COC(=O)C1 [Compound 17, epi-honaucin A] | – | – | – | – | 260 | > 49 | 22.1 | – | – | – | –
